SMARCA2 activ – SMARCA2 function activation, primary screen | activation, % at 9.1 µM | MG213 cells, MMTV-luciferase reporter, dexamethasone, overnight | actives 1% (n = 370,000); in the data active = activation above about 7.8%;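 also: 0% = vehicle wells and 100% = reference activator wells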
MC4R barr agon – activates human MC4R beta-arrestin recruitment | actives 0.98% (n = 360,000) | U2OS MC4R beta-arrestin complementation, luminescence; percent of melanotan II response, DMSO zero | P32245 | AID 540308 | activation, % at 8.9 µM;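 active = activation above a per-plate cutoff, the mean activation of sample wells on that plate plus 3 SD, cut at about 8% in these data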
F508del corr – CFTR F508del correction in bronchial cells. actives 0.36% (n = 350,000). activity (quench increase), % at 7.58 µM. CFBE cells, YFP halide quenching; stimulated with forskolin plus potentiator P3; % fluorescence drop versus neutral controls;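 active = mean added fluorescence quench of at least 8% versus neutral control, with both replicates also reaching 8%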;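 also: cells transiently co-express mutant CFTR-F508del with the halide-sensitive YFP; corrector assay measuring rescue of mutant channel to the surface after 24 h compound exposure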
MC4R antag cAMP – blocks human MC4R cAMP signaling; actives 0.48% (n = 360,000); P32245; MC4R-expressing cells, MTII-stimulated cAMP, LANCE TR-FRET; AID 540295; inhibition, % at 6.5 µM;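 active = inhibition above its plate's cutoff, the mean of tested wells on that plate plus 3 SD, cut at about 29% in these data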;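 also: 0% = Melanotan II alone and 100% = Melanotan II plus saturating MCL0020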
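Test system: U2OS cells stably expressing human melanocortin 4 receptor (MC4R); also added: Melanotan II challenge; compound: 6.5 µM single dose; timing: 30-min compound preincubation, 1-h Melanotan II challenge, 1-h detection, room temperature; signal: Eu-cAMP/anti-cAMP TR-FRET, emission 671 nm; repeats: one well per compound, no replicates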
MC4R barr conf – human MC4R beta-arrestin agonism confirmation; shares compounds with MC4R barr agon; U2OS MC4R beta-arrestin recruitment, luminescence; scaled DMSO 0%, Melanotan II 100%; activation, % at 8.9 µM; actives 31% (n = 2,400); AID 602192;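 active = mean activation across replicates above the hit cutoff set in the earlier primary screen, cut at about 8% in these data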
MOR-DOR barr ag – counter-screen for MC4R agonists: agonists of mu-delta opioid heterodimer; shares compounds with MC4R barr agon; actives 5.8% (n = 2,400); U2OS PathHunter beta-arrestin, beta-gal luminescence; percent of deltorphin B response, DMSO zero; AID 602194; activation, % at 9.2 µM;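 active = mean activation across replicates exceeds the hit threshold derived in the earlier primary screen, cut at about 18% in these data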;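 also: 100% = deltorphin B at 0.9 µM final and 0% = DMSO alone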
Target sequence (P35372 whole entry, looked up): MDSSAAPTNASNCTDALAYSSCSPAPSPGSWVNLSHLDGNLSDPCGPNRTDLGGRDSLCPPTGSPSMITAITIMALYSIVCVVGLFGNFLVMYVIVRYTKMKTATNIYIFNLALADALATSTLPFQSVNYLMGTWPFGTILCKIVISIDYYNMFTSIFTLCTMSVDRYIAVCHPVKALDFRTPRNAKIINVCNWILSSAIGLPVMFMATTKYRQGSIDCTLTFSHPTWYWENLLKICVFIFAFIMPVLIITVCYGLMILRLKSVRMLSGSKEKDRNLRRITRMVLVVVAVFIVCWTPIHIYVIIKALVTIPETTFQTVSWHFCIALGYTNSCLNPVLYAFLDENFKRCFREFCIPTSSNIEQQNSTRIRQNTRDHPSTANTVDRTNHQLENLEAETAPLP
Target sequence (P41143 whole entry, looked up): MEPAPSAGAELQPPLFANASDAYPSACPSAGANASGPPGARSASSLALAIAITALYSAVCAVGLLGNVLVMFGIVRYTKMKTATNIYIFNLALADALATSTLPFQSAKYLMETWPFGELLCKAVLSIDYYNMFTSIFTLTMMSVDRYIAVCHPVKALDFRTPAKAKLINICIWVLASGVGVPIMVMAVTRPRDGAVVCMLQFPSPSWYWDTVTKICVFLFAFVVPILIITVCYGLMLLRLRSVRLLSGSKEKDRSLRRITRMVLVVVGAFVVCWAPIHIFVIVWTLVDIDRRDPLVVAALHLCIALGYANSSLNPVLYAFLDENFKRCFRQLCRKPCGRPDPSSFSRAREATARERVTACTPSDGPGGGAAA
Numbers without * were called inactive; . = not tested or not shown; ! = repeats disagree. Hits are enriched below; roughly 2.1% of the tested compounds scored in any of these assays.

SMILES	SMARCA2 activ	MC4R barr agon	F508del corr	MC4R antag cAMP	MC4R barr conf	MOR-DOR barr ag
CCCCCCCCCCCCCCCC(=O)NCCO	-3.9	11.7*	-1.7	3.4	0.1	1.7
O=C([C@@H]1N[C@@H]2c3ccc(-c4ccccc4F)c(=O)n3C[C@@H]2[C@H]1CO)N1CCCCC1	.	.	0.5	.	.	.
O=C(Nc1cccc(F)c1)N1C[C@@H]2[C@H](c3ccccc31)[C@H](CO)N2C(=O)Cc1ccccc1	.	.	-2.3	.	.	.
COc1ccc(Cl)cc1-c1cc(C(=O)Nc2ccc(F)cc2)[nH]n1	-1.3	15.8*	2.6	1.8	-0.4	9.2
O=C(NC(=S)Nc1ccc(NC(=O)c2cccs2)cc1)c1cc2ccccc2o1	1.0	26.3*	.	-3.8	9.6*	10.2
COc1ccc(-c2csc(NC(=S)NC(=O)c3ccco3)n2)cc1	1.4	3.6	.	-4.5	.	.
O=C(CCN1CCCCC1)NCC[C@@H]1CC[C@H](NC(=O)C2CCCCC2)[C@@H](CO)O1	.	.	-0.2	.	.	.
C/C=C/c1ccc2c(c1)O[C@@H](CN(C)C(=O)c1cnccn1)[C@@H](C)CN([C@@H](C)CO)S2(=O)=O	.	.	3.2	.	.	.
CCCC(=O)Nc1ccc2c(c1)C(=O)N(C)[C@@H]1CC[C@@H](CC(=O)NCc3ccccc3F)O[C@H]1CO2	.	.	-0.1	.	.	.
Cc1cccnc1C(c1ccc(F)cc1)N(C)C(=O)C1CCN(CCOc2ccc(Cl)cc2Cl)CC1 (configuration not stated)	-5.1	11.1*	2.9	6.6	18.0*	10.0
Cc1ccc([C@@H]2CC=C(C(=O)O)[C@H](c3ccc(C(C)(C)C)cc3)N2S(=O)(=O)c2ccc(C)cc2)cc1	-6.3	4.5	-3.5	11.4	.	.
CC(C)CNC(=O)NC(=O)COC(=O)c1cc([N+](=O)[O-])ccc1NCc1ccccc1Cl	-2.8	.	-1.0	.	.	.
N#Cc1ccsc1NC(=O)COC(=O)c1ccc2ccccc2c1	7.4	17.1*	.	14.6	3.8	4.0
Cc1ccc(C(C)C)c(OCC(=O)NNCC(=O)Nc2cccc(F)c2)c1	5.3	13.7*	1.0	-0.6	10.2*	6.2
CCOC(=O)c1sc2nc(NC(=O)C3CC3)sc2c1C	-2.3	3.0	-7.4	8.8	.	.
C[C@@H]1CN([C@H](C)CO)S(=O)(=O)c2ccc(-c3ccc(C(=O)N(C)C)cc3)cc2O[C@@H]1CN(C)Cc1ccc2c(c1)OCO2	.	.	-2.1	.	.	.
C[C@H](CO)N1C[C@H](C)[C@@H](CN(C)Cc2ccccc2)Oc2cc(/C=C/c3ccccc3)ccc2S1(=O)=O	.	.	1.4	.	.	.
C[C@H](CO)N1C[C@H](C)[C@@H](CN(C)C(=O)C2CCCCC2)OCCCC[C@H](C)Oc2ccc(NC(=O)NC3CCCCC3)cc2C1=O	.	.	0.7	.	.	.
O=C(CC1C(=O)NCCN1Cc1ccc(-c2ccccc2)cc1)NCCOc1cccnc1 (configuration not stated)	-4.3	-1.4	0.5	-3.8	.	.
COCCN(C[C@H]1[C@H](c2ccccc2)[C@H](CO)N1C(C)=O)C(=O)c1ccncc1	.	.	-2.2	.	.	.
O=C(Nc1c(Cl)cccc1Cl)c1ccc(-c2ccccc2)cc1	1.0	20.5*	.	-1.2	-1.1	11.5
Cc1ccc(S(=O)(=O)N2CCN(CCNC(=O)C(=O)Nc3ccc(F)cc3)CC2)cc1	-1.8	13.8*	-0.8	24.1	0.0	5.7
O=C(Nc1cccc(C(F)(F)F)c1)c1cc(-c2ccc(F)cc2)on1	-0.4	16.3*	.	4.8	6.0	3.9
O=C(CC(=O)Nc1cc(Cl)ccc1Cl)Nc1cc(Cl)ccc1Cl	2.0	15.2*	0.3	8.7	3.9	5.1
C[C@H](NC(=O)[C@@H]1N[C@@H]2c3ccc(-c4ccc(C(=O)N(C)C)cc4)c(=O)n3C[C@@H]2[C@H]1CO)c1ccccc1	.	.	-3.9	.	.	.
SMILES	SMARCA2 activ	MC4R barr agon	F508del corr	MC4R antag cAMP	MC4R barr conf	MOR-DOR barr ag
CCc1ccc(OCCNC(=O)OCc2ccccc2)cc1	-1.0	10.0*	.	-8.3	1.9	3.8
CCc1ccc(-n2nc3ccc(NC(=O)c4ccc5c(c4)OCO5)cc3n2)cc1	-3.5	11.2*	.	-13.4	6.0	9.5
O=C(NCC(c1ccco1)N1CCc2ccccc21)C(=O)Nc1ccccc1 (configuration not stated)	3.2	11.1*	1.2	6.0	1.1	3.6
O=C(CCc1c[nH]c2ccccc12)NCC1COc2ccccc2O1 (configuration not stated)	1.5	10.6*	-3.7	13.9	-3.4	1.0
CSc1nnc(NC(=O)c2ccc3c(c2)OCO3)s1	5.6	-3.0	0.4	-6.2	.	.
CCCC#Cc1ccc2c(c1)O[C@@H](CN(C)C(=O)NC(C)C)[C@H](C)CN([C@@H](C)CO)S2(=O)=O	.	.	-2.4	.	.	.
O=C(Cn1nnc2ccccc21)NC1CCCCC1	-0.1	-0.7	.	15.9	.	.
Oc1cccc(C(=S)N2CCC(Cc3ccccc3)CC2)c1	-2.8	10.4*	-1.7	-0.1	5.6	10.8
Cc1ccc(-n2nc3ccc(NC(=O)c4ccc5c(c4)OCO5)cc3n2)cc1	-3.0	0.9	.	-1.0	.	.
Cc1noc(C)c1CSc1nc2sc(C)c(C)c2c(=O)n1-c1ccccc1	-3.5	11.3*	.	6.6	-1.7	5.2
COc1ccc(C(O)c2nc(-c3ccc(F)cc3OC)cs2)cc1 (configuration not stated)	-2.4	1.1	1.6	6.2	.	.
CN1CCN(CCCNC(=O)c2ccc(/C=C3/Sc4ccccc4N(Cc4cccc(Cl)c4)C3=O)cc2)CC1	4.0	10.1*	-8.5	9.7	16.1*	1.5
COc1ccc(NC(=O)Nc2nc(C(N)Cc3ccc(C(F)(F)F)cc3)cs2)cc1 (configuration not stated)	-7.1	32.9*	5.1	4.1	28.3*	17.7
O=C(N/N=C/c1ccncc1)c1cccc([N+](=O)[O-])c1	1.3	.	-0.8	.	.	.
CC(=O)c1cccc(NC(=O)c2ccc(-n3cncn3)c3ccoc23)c1	-1.9	0.8	2.1	-8.2	.	.
COc1ccc2nc3ccccc3nc2c1NC(=O)c1ccc(Br)cc1	-3.0	1.2	.	2.6	.	.
Fc1ccc(-c2nnsc2Sc2ccccn2)cc1	-1.3	12.2*	.	0.6	-1.1	2.8
C[C@@H]1CN([C@@H](C)CO)C(=O)Cc2cc(NC(=O)CCN3CCOCC3)ccc2O[C@H]1CN(C)Cc1ccccc1	.	.	-0.1	.	.	.
CCCCCCN1C=C/C(=C\C=C(C#N)C#N)c2ccccc21	0.8	10.7*	.	-1.1	11.9*	13.4
COc1ccc(C#Cc2ccc([C@@H]3[C@@H](CO)N4CCCCN(Cc5ccccc5F)C[C@H]34)cc2)cc1	.	.	1.9	.	.	.
CO[C@H]1CN(C)C(=O)c2ccc(NC(C)=O)cc2OC[C@@H](C)N(C(=O)Cc2cccnc2)C[C@H]1C	.	.	0.4	.	.	.
